In ChEMBL document CHEMBL3585281, “Antibacterial Labdane Diterpenoids from Vitex vestita” (2015):
Values after ≈ are worked out from the molar mass of the structure shown.

Columns and labels:
Assay type in all cases: functional
[1] = test system: Enterococcus hirae; assay: Antibacterial activity against Enterococcus hirae CIP 5855 after 18 hrs by agar dilution method; details: CIP 5855, 18 h
Procedure, shortened: (§1)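 Agar-dilution MIC against Gram-positive strains. Compounds in DMSO, geometric dilutions giving final 100−0.75 mg/L in Mueller Hinton agar. Strains grown 18 h at 37 °C in trypticase soy broth, diluted in sterile water, spotted by Steers inoculator (about 1000 UFC/spot). Plates incubated 18 h at 37 °C; DMSO blank; ofloxacin positive control. MIC = lowest concentration with no visible growth.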

[2] = test system: Corynebacterium striatum; assay: Antibacterial activity against Corynebacterium striatum N840 after 18 hrs by agar dilution method; details: N840, 18 h; procedure, shortened: as §1
[3] = test system: Bacillus cereus; assay: Antibacterial activity against Bacillus cereus N349 after 18 hrs by agar dilution method; details: N349, 18 h; procedure, shortened: as §1
[4] = test system: Staphylococcus aureus; assay: Antibacterial activity against Staphylococcus aureus CRBIP 2121 after 18 hrs by agar dilution method; details: CRBIP 2121, 18 h; procedure, shortened: as §1
[5] = test system: Enterococcus faecalis; assay: Antibacterial activity against Enterococcus faecalis N491 after 18 hrs by agar dilution method; details: N491, 18 h; procedure, shortened: as §1
[6] = test system: Staphylococcus aureus; assay: Antibacterial activity against Staphylococcus aureus CIP 5710 after 18 hrs by agar dilution method; details: CIP 5710, 18 h; procedure, shortened: as §1
[7] = test system: Staphylococcus epidermidis; assay: Antibacterial activity against Staphylococcus epidermidis CIP 53124 after 18 hrs by agar dilution method; details: CIP 53124, 18 h; procedure, shortened: as §1
[8] = test system: Staphylococcus aureus; assay: Antibacterial activity against Staphylococcus aureus CIP 483 after 18 hrs by agar dilution method; details: CIP 483, 18 h; procedure, shortened: as §1
[9] = test system: Enterococcus faecalis; assay: Antibacterial activity against Enterococcus faecalis N518 after 18 hrs by agar dilution method; details: N518, 18 h; procedure, shortened: as §1
[10] = test system: Enterococcus faecalis; assay: Antibacterial activity against Enterococcus faecalis CIP 104676 after 18 hrs by agar dilution method; details: CIP 104676, 18 h; procedure, shortened: as §1
[11] = test system: Listeria monocytogenes; assay: Antibacterial activity against Listeria monocytogenes N851 after 18 hrs by agar dilution method; details: N851, 18 h; procedure, shortened: as §1
[12] = test system: Staphylococcus intermedius; assay: Antibacterial activity against Staphylococcus intermedius N987 after 18 hrs by agar dilution method; details: N987, 18 h; procedure, shortened: as §1
[13] = test system: Mammaliicoccus sciuri; assay: Antibacterial activity against Staphylococcus sciuri N993 after 18 hrs by agar dilution method; details: N993, 18 h; procedure, shortened: as §1
[14] = test system: Enterococcus faecium; assay: Antibacterial activity against Enterococcus faecium N490 after 18 hrs by agar dilution method; details: N490, 18 h; procedure, shortened: as §1
[15] = test system: Enterococcus faecium; assay: Antibacterial activity against Enterococcus faecium N733 after 18 hrs by agar dilution method; details: N733, 18 h; procedure, shortened: as §1
[16] = test system: Enterococcus faecalis; assay: Antibacterial activity against Enterococcus faecalis CIP 103214 after 18 hrs by agar dilution method; details: CIP 103214, 18 h; procedure, shortened: as §1
[17] = test system: Enterococcus faecium; assay: Antibacterial activity against Enterococcus faecium CIP 107387 after 18 hrs by agar dilution method; details: CIP 107387, 18 h; procedure, shortened: as §1
[18] = test system: Bacillus cereus; assay: Antibacterial activity against Bacillus cereus CIP 6624 after 18 hrs by agar dilution method; details: CIP 6624, 18 h; procedure, shortened: as §1
[19] = test system: Enterococcus durans; assay: Antibacterial activity against Enterococcus durans CIP 104999 after 18 hrs by agar dilution method; details: CIP 104999, 18 h; procedure, shortened: as §1
[20] = test system: Enterococcus casseliflavus; assay: Antibacterial activity against Enterococcus casseliflavus CIP 103018 after 18 hrs by agar dilution method; details: CIP 103018, 18 h; procedure, shortened: as §1
[21] = test system: Enterococcus faecalis; assay: Antibacterial activity against Enterococcus faecalis N520 after 18 hrs by agar dilution method; details: N520, 18 h; procedure, shortened: as §1
[22] = test system: Enterococcus gallinarum; assay: Antibacterial activity against Enterococcus gallinarum N489 after 18 hrs by agar dilution method; details: N489, 18 h; procedure, shortened: as §1
[23] = test system: Bacillus spizizenii; assay: Antibacterial activity against Bacillus subtilis ATCC 6633 after 18 hrs by agar dilution method; details: ATCC 6633, 18 h; procedure, shortened: as §1
[24] = test system: Listeria monocytogenes; assay: Antibacterial activity against Listeria monocytogenes N783 after 18 hrs by agar dilution method; details: N783, 18 h; procedure, shortened: as §1
[25] = test system: Listeria monocytogenes; assay: Antibacterial activity against Listeria monocytogenes CIP 103575 after 18 hrs by agar dilution method; details: CIP 103575, 18 h; procedure, shortened: as §1
[26] = test system: Bacillus cereus; assay: Antibacterial activity against Bacillus cereus N190 after 18 hrs by agar dilution method; details: N190, 18 h; procedure, shortened: as §1
[27] = test system: Staphylococcus aureus; assay: Antibacterial activity against Staphylococcus aureus CIP 7625 after 18 hrs by agar dilution method; details: CIP 7625, 18 h; procedure, shortened: as §1
[28] = test system: Staphylococcus aureus; assay: Antibacterial activity against Staphylococcus aureus CIP 53154 after 18 hrs by agar dilution method; details: CIP 53154, 18 h; procedure, shortened: as §1
[29] = test system: Enterococcus faecium; assay: Antibacterial activity against Enterococcus faecium N507 after 18 hrs by agar dilution method; details: N507, 18 h; procedure, shortened: as §1
[30] = test system: Listeria innocua; assay: Antibacterial activity against Listeria innocua E044 after 18 hrs by agar dilution method; details: E044, 18 h; procedure, shortened: as §1
[31] = test system: Streptococcus agalactiae; assay: Antibacterial activity against Streptococcus agalactiae CIP 103227 after 18 hrs by agar dilution method; details: ATCC 13813, 18 h; procedure, shortened: as §1
[32] = test system: Staphylococcus haemolyticus; assay: Antibacterial activity against Staphylococcus haemolyticus CIP 8156 after 18 hrs by agar dilution method; details: CIP 8156, 18 h; procedure, shortened: as §1
[33] = test system: Staphylococcus aureus; assay: Antibacterial activity against Staphylococcus aureus ATCC 9144 oxford after 18 hrs by agar dilution method; procedure, shortened: as §1
[34] = test system: Enterococcus gallinarum; assay: Antibacterial activity against Enterococcus gallinarum CIP 105985 after 18 hrs by agar dilution method; details: CIP 105985, 18 h; procedure, shortened: as §1
[35] = test system: Enterococcus avium; assay: Antibacterial activity against Enterococcus avium CIP 104053 after 18 hrs by agar dilution method; details: CIP 104053, 18 h; procedure, shortened: as §1
[36] = test system: Staphylococcus saprophyticus; assay: Antibacterial activity against Staphylococcus saprophyticus CIP 76125 after 18 hrs by agar dilution method; details: CIP 76125, 18 h; procedure, shortened: as §1
[37] = test system: Enterococcus faecium; assay: Antibacterial activity against Enterococcus faecium N823 after 18 hrs by agar dilution method; details: N823, 18 h; procedure, shortened: as §1
[38] = test system: Staphylococcus aureus; assay: Antibacterial activity against Staphylococcus aureus ATCC 25923 after 18 hrs by agar dilution method; details: ATCC 25923, 18 h; procedure, shortened: as §1
[39] = test system: Staphylococcus aureus; assay: Antibacterial activity against Staphylococcus aureus CIP 53156 after 18 hrs by agar dilution method; details: CIP 53156, 18 h; procedure, shortened: as §1
[40] = test system: Listeria monocytogenes; assay: Antibacterial activity against Listeria monocytogenes N836 after 18 hrs by agar dilution method; details: N836, 18 h; procedure, shortened: as §1
[41] = test system: Enterococcus casseliflavus; assay: Antibacterial activity against Enterococcus casseliflavus N487 after 18 hrs by agar dilution method; details: N487, 18 h; procedure, shortened: as §1
[42] = test system: Enterococcus faecium; assay: Antibacterial activity against Enterococcus faecium CIP 103014 after 18 hrs by agar dilution method; details: CIP 103014, 18 h; procedure, shortened: as §1
[43] = test system: Staphylococcus saprophyticus; assay: Antibacterial activity against Staphylococcus saprophyticus E260 after 18 hrs by agar dilution method; details: E260, 18 h; procedure, shortened: as §1
[44] = test system: Enterococcus gallinarum; assay: Antibacterial activity against Enterococcus gallinarum N492 after 18 hrs by agar dilution method; details: N492, 18 h; procedure, shortened: as §1
[45] = test system: Bacillus cereus; assay: Antibacterial activity against Bacillus cereus N258 after 18 hrs by agar dilution method; details: N258, 18 h; procedure, shortened: as §1
[46] = test system: Staphylococcus lugdunensis; assay: Antibacterial activity against Staphylococcus lugdunensis ATCC 43809 after 18 hrs by agar dilution method; details: ATCC 43809, 18 h; procedure, shortened: as §1

- MIC [1]: 12 µM (≈ 3.88 µg/mL)
- MIC [2]: 50 µM (≈ 16.2 µg/mL)
- MIC [3]: 6 µM (≈ 1.94 µg/mL)
- MIC [4]: 12 µM (≈ 3.88 µg/mL)
- MIC [5]: 12 µM (≈ 3.88 µg/mL)
- MIC [6]: 12 µM (≈ 3.88 µg/mL)
- MIC [7]: 6 µM (≈ 1.94 µg/mL)
- MIC [8]: 12 µM (≈ 3.88 µg/mL)
- MIC [9]: 25 µM (≈ 8.08 µg/mL)
- MIC [10]: 200 µM (≈ 64.6 µg/mL)
- MIC [11]: 25 µM (≈ 8.08 µg/mL)
- MIC [12]: 25 µM (≈ 8.08 µg/mL)
- MIC [13]: 12 µM (≈ 3.88 µg/mL)
- MIC [14]: 12 µM (≈ 3.88 µg/mL)
- MIC [15]: 12 µM (≈ 3.88 µg/mL)
- MIC [16]: 25 µM (≈ 8.08 µg/mL)
- MIC [17]: 12 µM (≈ 3.88 µg/mL)
- MIC [18]: 6 µM (≈ 1.94 µg/mL)
- MIC [19]: 12 µM (≈ 3.88 µg/mL)
- MIC [20]: 25 µM (≈ 8.08 µg/mL)
- MIC [21]: 200 µM (≈ 64.6 µg/mL)
- MIC [22]: 12 µM (≈ 3.88 µg/mL)
- MIC [23]: 12 µM (≈ 3.88 µg/mL)
- MIC [24]: 12 µM (≈ 3.88 µg/mL)
- MIC [25]: 25 µM (≈ 8.08 µg/mL)
- MIC [26]: 6 µM (≈ 1.94 µg/mL)
- MIC [27]: 25 µM (≈ 8.08 µg/mL)
- MIC [28]: 12 µM (≈ 3.88 µg/mL)
- MIC [29]: 25 µM (≈ 8.08 µg/mL)
- MIC [30]: 12 µM (≈ 3.88 µg/mL)
- MIC [31]: 3 µM (≈ 0.969 µg/mL)
- MIC [33]: 12 µM (≈ 3.88 µg/mL)
- MIC [34]: 12 µM (≈ 3.88 µg/mL)
- MIC [35]: 12 µM (≈ 3.88 µg/mL)
- MIC [36]: 25 µM (≈ 8.08 µg/mL)
- MIC [37]: 25 µM (≈ 8.08 µg/mL)
- MIC [38]: 25 µM (≈ 8.08 µg/mL)
- MIC [39]: 12 µM (≈ 3.88 µg/mL)
- MIC [40]: 12 µM (≈ 3.88 µg/mL)
- MIC [41]: 25 µM (≈ 8.08 µg/mL)
- MIC [42]: 25 µM (≈ 8.08 µg/mL)
- MIC [43]: 25 µM (≈ 8.08 µg/mL)
- MIC [44]: 25 µM (≈ 8.08 µg/mL)
- MIC [45]: 6 µM (≈ 1.94 µg/mL)
- MIC [46]: 12 µM (≈ 3.88 µg/mL)
Compound: O=C(N[C@H](CO)[C@H](O)c1ccc([N+](=O)[O-])cc1)C(Cl)Cl [CHLORAMPHENICOL]
- MIC [32]: 6 µM (≈ 1.94 µg/mL)
